Source: ChEMBL document CHEMBL5653606 (J Pharmacol Exp Ther, 2011)
pIC50: −log10 of the molar value. Active and inactive are the calls of the source.

What was measured:
[1] = Brain concentration in CFA induced Sprague-Dawley rat at 0.1 mg/kg, po by LC/MS analysis; assay type: ADME, organism-based; conditions: in vivo, read-out: Ct
[2] = target: T1, Fatty-acid amide hydrolase 1 (Rattus norvegicus) (UniProt P97612); assay: In vivo inhibition of FAAH in CFA induced Sprague-Dawley rat plasma assessed as elevation of PEA level at 1 mg/kg, po measured for 1 to 24 hrs; assay type: functional, organism-based; conditions: time 1-24 hrs
T1 sequence (whole entry): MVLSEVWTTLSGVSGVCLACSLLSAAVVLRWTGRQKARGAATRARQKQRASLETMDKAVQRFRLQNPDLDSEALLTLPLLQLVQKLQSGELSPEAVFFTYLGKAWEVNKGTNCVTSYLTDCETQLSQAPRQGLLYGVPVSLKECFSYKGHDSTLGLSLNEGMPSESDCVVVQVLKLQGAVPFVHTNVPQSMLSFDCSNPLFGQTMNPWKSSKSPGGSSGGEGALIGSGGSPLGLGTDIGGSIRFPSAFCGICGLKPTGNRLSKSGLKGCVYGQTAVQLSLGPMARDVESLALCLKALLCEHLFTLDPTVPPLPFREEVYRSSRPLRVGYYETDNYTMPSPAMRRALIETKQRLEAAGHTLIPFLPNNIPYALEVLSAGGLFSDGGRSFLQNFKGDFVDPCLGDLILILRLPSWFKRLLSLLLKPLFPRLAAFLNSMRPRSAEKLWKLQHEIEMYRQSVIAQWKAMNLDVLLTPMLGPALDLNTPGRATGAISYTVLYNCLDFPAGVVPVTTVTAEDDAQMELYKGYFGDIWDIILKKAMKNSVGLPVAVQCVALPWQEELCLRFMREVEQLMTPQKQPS

Rattus norvegicus [3] = assay: Antihyperalgesic activity in CFA induced Sprague-Dawley rat assessed as partial reduction of mechanical allodynia at 3 mg/kg, po in presence of CB1 antagonist SR141716 by von frey test; assay type: functional, organism-based
Procedure, shortened: (§1)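 Male Sprague-Dawley rats (200–250 g) given 150 μl CFA (1 mg/ml in mineral oil) intraplantar in the hind paw. Mechanical paw withdrawal thresholds read with Von Frey hairs on day 5 postinjection. Dosed orally as nanocrystalline suspension in 2% polyvinylpyrrolidone/0.15% SDS in water, 10 ml/kg. PWTs taken 4 h postdose for dose-response, or at 1, 2, 4, 8, 24 h for time course.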

Rattus norvegicus [4] = assay: Antihyperalgesic activity in CFA induced Sprague-Dawley rat assessed as partial reduction of mechanical allodynia at 3 mg/kg, po in presence of CB2 antagonist SR144528 by von frey test; assay type: functional, organism-based; procedure, shortened: as §1
Mus musculus [5] = assay: In vivo inhibition of rhodamine-azide tagged FAAH expressed in mouse brain at 1 mg/kg, po by CC-ABPP method based in-gel fluorescence scanning analysis; assay type: functional, organism-based
Rattus norvegicus [6] = assay: Antihyperalgesic activity in MIA induced Sprague-Dawley rat assessed as increased joint compression thresholds at 3 mg/kg, po administered once daily for 3 consecutive days and measured after 2 to 4 hrs; assay type: functional, organism-based; conditions: time 3.0 day
Procedure, shortened: (§2)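 Male Sprague-Dawley rats (220–270 g), isoflurane-anesthetized, given 2 mg MIA in 0.9% saline (50 μl) intra-articular into the knee. From day 14, oral dosing at 10 ml/kg once daily for 3 days in 4% 2-hydroxypropyl-β-cyclodextrin/1% ethanol in 0.01 M HCl. Celecoxib 30 mg/kg in 0.5% methylcellulose twice daily. Joint compression threshold by digital Randall-Selitto at 2 and 4 h postdose on days 1 and 3; n = 10/group.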

Mus musculus [7] = assay: Antinociceptive activity in C57BL6/J mouse assessed as effect in catalepsy at 1 to 10 mg/kg, po administered for 4 hrs; assay type: functional, organism-based; conditions: dose 1-10 mg/kg
Procedure, shortened: (§3)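 Male C57BL/6J mice, 7 weeks old, n = 8/group, dosed orally at 1 or 10 mg/kg in PEG 300 (4 ml/kg). Tetrad tested 4 h postdose: locomotor activity, tail-immersion thermal nociception, catalepsy (assessed 60 s), body temperature. Means ± S.E.M. versus vehicle.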

Rattus norvegicus [8] = assay: Antihyperalgesic activity in MIA induced Sprague-Dawley rat assessed as increased joint compression thresholds at 0.3 mg/kg, po administered once daily for 3 consecutive days and measured after 2 to 4 hrs; assay type: functional, organism-based; conditions: time 3.0 day; procedure, shortened: as §2
Mus musculus [9] = assay: In vivo inhibition of rhodamine-azide tagged FAAH expressed in mouse brain at 10 mg/kg, po by CC-ABPP method based in-gel fluorescence scanning analysis; assay type: functional, organism-based
[10] = target: T1, Fatty-acid amide hydrolase 1 (Rattus norvegicus); assay: In vivo inhibition of FAAH in CFA induced Sprague-Dawley rat brain at 0.1 to 10 mg/kg, po relative to control; assay type: functional, organism-based; conditions: dose 0.1-10 mg/kg
Procedure, shortened: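 Brain and blood leukocyte membrane fractions from CFA rats after oral dosing. FAAH activity measured with 3H-labeled AEA substrate, quantifying released 3H-ethanolamine; n = 3 rats/group. Time course sampled at 1, 2, 4, 8, 24 h after 1 mg/kg.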

[11] = Plasma concentration in rat at 5 mg/kg, po by LC/MS analysis; assay type: ADME, organism-based; conditions: in vivo
Mus musculus [12] = assay: Antinociceptive activity in C57BL6/J mouse assessed as effect in locomotive activity at 1 to 10 mg/kg, po administered for 4 hrs; assay type: functional, organism-based; conditions: dose 1-10 mg/kg; procedure, shortened: as §3
[13] = target: T2, Fatty-acid amide hydrolase 1 (Rattus norvegicus, UniProt P97612); assay: Inhibition of rat FAAH assessed as kinact/Ki ratio incubated for 15 min in presence of glutamate dehydrogenase by 384-well format microplate reader assay
T2 sequence (P97612 whole entry): T1 sequence (whole entry)

[14] = target: T1, Fatty-acid amide hydrolase 1 (Rattus norvegicus); assay: In vivo inhibition of FAAH in CFA induced Sprague-Dawley rat plasma at 1 mg/kg, po measured for 1 to 24 hrs; assay type: functional, organism-based; conditions: time 1-24 hrs
[15] = target: T1, Fatty-acid amide hydrolase 1 (Rattus norvegicus); assay: In vivo inhibition of FAAH in CFA induced Sprague-Dawley rat plasma assessed as elevation of NAE level at 0.1 to 10 mg/kg, po; assay type: functional, organism-based; conditions: dose 0.1-10 mg/kg
Procedure, shortened: (§4)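 Lipid (NAE) levels in rat brain and plasma measured by LC/MS after oral dosing in CFA rats; n = 3 rats/group. Time-course samples taken at 1, 2, 4, 8, 24 h after 1 mg/kg.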

[16] = target: T1, Fatty-acid amide hydrolase 1 (Rattus norvegicus); assay: In vivo inhibition of FAAH in CFA induced Sprague-Dawley rat WBC assessed as elevation of AEA level at 0.1 to 10 mg/kg, po using 3H-labeled AEA as substrate; assay type: functional, organism-based; conditions: dose 0.1-10 mg/kg
[17] = target: T1, Fatty-acid amide hydrolase 1 (Rattus norvegicus); assay: In vivo inhibition of FAAH in CFA induced Sprague-Dawley rat brain assessed as elevation of NAE level at 0.1 to 10 mg/kg, po; assay type: functional, organism-based; conditions: dose 0.1-10 mg/kg; procedure, shortened: as §4
[18] = Plasma concentration in CFA induced Sprague-Dawley rat at 0.1 mg/kg, po by LC/MS analysis; assay type: ADME, organism-based; conditions: in vivo
[19] = Plasma concentration in rat at 1 mg/kg, po administered for 4 hrs by LC/MS analysis; assay type: ADME, organism-based
Procedure, shortened: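 Male Sprague-Dawley rats received a single oral dose of 1 mg/kg. Plasma (ng/ml) and brain (ng/g tissue) drug levels were measured at 1, 2, 4, 8 and 24 h after dosing.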

Mus musculus [20] = assay: Antinociceptive activity in C57BL6/J mouse assessed as thermal tail immersion at 1 to 10 mg/kg, po administered for 4 hrs; assay type: functional, organism-based; conditions: dose 1-10 mg/kg; procedure, shortened: as §3

concentration [1]: 38.9 nM | inhibition [2]: Active | inhibition [10]: 98% | concentration [11]: 2800 nM | pIC50 [13]: 7.57 | inhibition [14]: Active | inhibition [15]: Active | inhibition [16]: Active | inhibition [17]: Active | concentration [18]: 34.7 nM | concentration at 4 h [19]: 540 nM
SMILES: O=C(Nc1cccnn1)N1CCC(=Cc2cccc(Oc3ccc(C(F)(F)F)cn3)c2)CC1
Activity (Rattus norvegicus [3]): Active | Activity (Rattus norvegicus [4]): Active | inhibition (Mus musculus [5]): Active | Activity (Rattus norvegicus [6]): Active | Activity (Mus musculus [7]): Non-Toxic | Activity (Rattus norvegicus [8]): Active | inhibition (Mus musculus [9]): Active | Activity (Mus musculus [12]): Non-Toxic | Activity (Mus musculus [20]): Toxic
